Measured values published in ChEMBL document CHEMBL5096186, “Design, Synthesis, and Biological Evaluation of Novel Pyrimido[4,5-b]indole Derivatives Against Gram-Negative Multidrug-Resistant Pathogens” (J Med Chem, 2021).
In brackets after ≈: the same amount, converted by molar mass.

Columns and labels:
[1] = molecular target: hERG (KCNH2) potassium channel (Homo sapiens, UniProt Q12809); test: Inhibition of hERG potassium channel assessed as maximum inhibition rate at 40 uM at -80 mV holding potential incubated for 120 seconds by whole cell-automated voltage clamp analysis assay relative to control; type: toxicity; details: time 120 sec
In short: (§1)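 Automated whole-cell patch clamp, holding potential −80 mV. Voltage protocol applied every 20 s. Baseline set with external solution containing 0.1% DMSO and stabilised 3 min. Compound applied until steady state, at least 3 min, then washout. Maximum tested concentration 40 μM, or 3 μM for cisapride as positive control.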

[2] = molecular target: Voltage-gated inwardly rectifying potassium channel KCNH2 (Homo sapiens, UniProt Q12809); test: Inhibition of hERG potassium channel assessed as […] at -80 mV holding potential incubated for 120 seconds by whole cell-automated voltage clamp analysis assay; type: toxicity; in short: as §1
Escherichia coli [3] = test: Antibacterial activity against ESBL-producing multidrug resistant Escherichia coli assessed as reduction in bacterial growth incubated for 18 to 20 hrs by CLSI based microdilution method; type: functional; details: time 18-20 hrs
In short: (§2)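 Broth microdilution per CLSI. Compounds dissolved in DMSO (levofloxacin and meropenem in water) as 64 μg/mL stock, then serial twofold dilutions in broth giving 64 to 0.008 μg/mL. […] Clinical isolates tested as several strains per group; racemic GP-1 served as positive control; values given as MIC ranges.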

Escherichia coli [4] = test: Antibacterial activity against multidrug resistant wild type Escherichia coli ATCC BAA-2340 assessed as reduction in bacterial growth incubated for 18 to 20 hrs by CLSI based microdilution method; type: functional; details: time 18-20 hrs; in short: as §2
Escherichia coli [5] = test: Antibacterial activity against multidrug resistant wild type Escherichia coli NCTC 13353 assessed as reduction in bacterial growth incubated for 18 to 20 hrs by CLSI based microdilution method; type: functional; details: time 18-20 hrs; in short: as §2
Klebsiella pneumoniae [6] = test: Antibacterial activity against KPC2-producing multidrug resistant Klebsiella pneumoniae assessed as reduction in bacterial growth incubated for 18 to 20 hrs by CLSI based microdilution method; type: functional; details: time 18-20 hrs; in short: as §2
Klebsiella pneumoniae [7] = test: Antibacterial activity agains wild type Klebsiella pneumoniae ATCC BAA-1705 assessed as reduction in bacterial growth incubated for 18 to 20 hrs by CLSI based microdilution method; type: functional; details: time 18-20 hrs
In short: (§3)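 CLSI broth microdilution. Compounds in DMSO (levofloxacin and meropenem in water), serial twofold dilutions in broth, 64 to 0.008 μg/mL. […] Results reported as MIC ranges across strains.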

Klebsiella pneumoniae [8] = test: Antibacterial activity agains wild type Klebsiella pneumoniae ATCC BAA-2470 assessed as reduction in bacterial growth incubated for 18 to 20 hrs by CLSI based microdilution method; type: functional; details: time 18-20 hrs; in short: as §2
Acinetobacter baumannii [9] = test: Antibacterial activity agains OXA23-producing multidrug resistant Acinetobacter baumannii assessed as reduction in bacterial growth incubated for 18 to 20 hrs by CLSI based microdilution method; type: functional; details: time 18-20 hrs; in short: as §2
Acinetobacter baumannii [10] = test: Antibacterial activity against wild type Acinetobacter baumannii NCTC 13304 assessed as reduction in bacterial growth incubated for 18 to 20 hrs by CLSI based microdilution method; type: functional; details: time 18-20 hrs; in short: as §2
Pseudomonas aeruginosa [11] = test: Antibacterial activity against IMP4-producing multidrug resistant Pseudomonas aeruginosa assessed as reduction in bacterial growth incubated for 18 to 20 hrs by CLSI based microdilution method; type: functional; details: time 18-20 hrs; in short: as §2
Pseudomonas aeruginosa [12] = test: Antibacterial activity against wild type Pseudomonas aeruginosa ATCC 27853 assessed as reduction in bacterial growth incubated for 18 to 20 hrs by CLSI based microdilution method; type: functional; details: time 18-20 hrs; in short: as §3
[13] = Metabolic stability in rat liver microsome assessed as elimination half life at 0.1 uM in presence of NADPH incubated upto 60 mins by LC-MS/MS analysis; type: ADME; details: liver microsomes, read-out: beta t1/2
In short: (§4)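 Compound at 0.1 μM final, in 0.01% DMSO with 0.005% BSA. Incubated with rat or human liver microsomes at 0.33 mg/mL in 0.1 M Tris-HCl, pH 7.4, with 5 mM MgCl₂ and 1 mM NADPH, at 37 °C. Samples at 0, 7, 17, 30 and 60 min quenched with cold methanol and analysed by LC-MS/MS. Half-life, Cl_int and MF% derived as previously described.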

[14] = Metabolic stability in human liver microsome assessed as elimination half life at 0.1 uM in presence of NADPH incubated upto 60 mins by LC-MS/MS analysis; type: ADME; details: liver microsomes, read-out: beta t1/2; in short: as §4
[15] = Metabolic stability in rat liver microsome assessed as intrinsic clearance at 0.1 uM in presence of NADPH incubated upto 60 mins by LC-MS/MS analysis; type: ADME; details: microsomes, 1 h; in short: as §4
[16] = Metabolic stability in human liver microsome assessed as intrinsic clearance at 0.1 uM in presence of NADPH incubated upto 60 mins by LC-MS/MS analysis; type: ADME; details: microsomes, 1 h; in short: as §4
[17] = Metabolic stability in rat liver microsome assessed as metabolic bioavailability at 0.1 uM in presence of NADPH incubated upto 60 mins by LC-MS/MS analysis; type: ADME; details: liver microsomes; in short: as §4
[18] = Metabolic stability in human liver microsome assessed as metabolic bioavailability at 0.1 uM in presence of NADPH incubated upto 60 mins by LC-MS/MS analysis; type: ADME; details: liver microsomes; in short: as §4
[19] = AUC (0 to infinity) in Sprague-Dawley rat at 5 mg/kg, iv measured upto 24 hrs by LC-MS/MS analysis; type: ADME, organism-based; design: time < 24 hrs, dose 5 mg/kg, route iv; details: in vivo
In short: (§5)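 Male Sprague-Dawley rats, n = 3 per group, single intravenous dose. For 4 mg/kg: 180–280 g rats, vehicle 5% DMSO + 5% EtOH + 40% PEG300 + 50% saline, blood from the retrobulbar vein at 0.05–24 h. For 5 and 20 mg/kg: 180–300 g rats, vehicle 5% DMSO + 5% solutol + 90% saline, sampled at 0.083–24 h. Plasma quantified by LC/MS/MS. Parameters from mean plasma concentration by noncompartmental analysis; values are mean ± standard deviation.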

[20] = Elimination half life in Sprague-Dawley rat at 5 mg/kg, iv measured upto 24 hrs by LC-MS/MS analysis; type: ADME, organism-based; details: in vivo, read-out: beta t1/2 (converted); in short: as §5
[21] = MRT in Sprague-Dawley rat at 5 mg/kg, iv measured upto 24 hrs by LC-MS/MS analysis; type: ADME, organism-based; details: in vivo; in short: as §5
[22] = Clearance in Sprague-Dawley rat at 5 mg/kg, iv measured upto 24 hrs by LC-MS/MS analysis; type: ADME, organism-based; details: in vivo; in short: as §5
[23] = Volume of distribution at the steady state in Sprague-Dawley rat at 5 mg/kg, iv measured upto 24 hrs by LC-MS/MS analysis; type: ADME, organism-based; details: in vivo, read-out: Vdss; in short: as §5
Staphylococcus aureus = test: Antibacterial activity against methicillin-sensitive Staphylococcus aureus strains 15 1 to 4 assessed as reduction in bacterial growth incubated for 18 to 20 hrs by CLSI based microdilution method; type: functional; details: time 18-20 hrs; in short: as §2
[24] = tested on: Staphylococcus epidermidis; test: Antibacterial activity against methicillin-sensitive Staphylococcus epidermidis strains 15 1 to 4 assessed as reduction in bacterial growth incubated for 18 to 20 hrs by CLSI based microdilution method; type: functional; details: time 18-20 hrs; in short: as §2
Escherichia coli [25] = test: Antibacterial activity against ESBL-producing Escherichia coli ATCC 35218 strains 15 1 to 3 assessed as reduction in bacterial growth incubated for 18 to 20 hrs by CLSI based microdilution method; type: functional; details: time 18-20 hrs; in short: as §3
Escherichia coli [26] = test: Antibacterial activity against Escherichia coli ATCC 35218 strains 15 1 to 3 assessed as reduction in bacterial growth incubated for 18 to 20 hrs by CLSI based microdilution method; type: functional; details: time 18-20 hrs; in short: as §3
Pseudomonas aeruginosa [27] = test: Antibacterial activity against multidrug resistant Pseudomonas aeruginosa strains 15 1 to 3 assessed as reduction in bacterial growth incubated for 18 to 20 hrs by CLSI based microdilution method; type: functional; details: time 18-20 hrs; in short: as §2
[28] = AUC (0 to infinity) in Sprague-Dawley rat at 4 mg/kg, iv measured upto 24 hrs by LC-MS/MS analysis; type: ADME, organism-based; design: time < 24 hrs, dose 4 mg/kg, route iv; details: in vivo; in short: as §5
[29] = Elimination half life in Sprague-Dawley rat at 4 mg/kg, iv measured upto 24 hrs by LC-MS/MS analysis; type: ADME, organism-based; details: in vivo, read-out: beta t1/2 (converted); in short: as §5
[30] = MRT in Sprague-Dawley rat at 4 mg/kg, iv measured upto 24 hrs by LC-MS/MS analysis; type: ADME, organism-based; details: in vivo; in short: as §5
[31] = Clearance in Sprague-Dawley rat at 4 mg/kg, iv measured upto 24 hrs by LC-MS/MS analysis; type: ADME, organism-based; details: in vivo; in short: as §5
[32] = Volume of distribution at the steady state in Sprague-Dawley rat at 4 mg/kg, iv measured upto 24 hrs by LC-MS/MS analysis; type: ADME, organism-based; details: in vivo, read-out: Vdss; in short: as §5

Sequence of Voltage-gated inwardly rectifying potassium channel KCNH2 (Q12809 whole entry): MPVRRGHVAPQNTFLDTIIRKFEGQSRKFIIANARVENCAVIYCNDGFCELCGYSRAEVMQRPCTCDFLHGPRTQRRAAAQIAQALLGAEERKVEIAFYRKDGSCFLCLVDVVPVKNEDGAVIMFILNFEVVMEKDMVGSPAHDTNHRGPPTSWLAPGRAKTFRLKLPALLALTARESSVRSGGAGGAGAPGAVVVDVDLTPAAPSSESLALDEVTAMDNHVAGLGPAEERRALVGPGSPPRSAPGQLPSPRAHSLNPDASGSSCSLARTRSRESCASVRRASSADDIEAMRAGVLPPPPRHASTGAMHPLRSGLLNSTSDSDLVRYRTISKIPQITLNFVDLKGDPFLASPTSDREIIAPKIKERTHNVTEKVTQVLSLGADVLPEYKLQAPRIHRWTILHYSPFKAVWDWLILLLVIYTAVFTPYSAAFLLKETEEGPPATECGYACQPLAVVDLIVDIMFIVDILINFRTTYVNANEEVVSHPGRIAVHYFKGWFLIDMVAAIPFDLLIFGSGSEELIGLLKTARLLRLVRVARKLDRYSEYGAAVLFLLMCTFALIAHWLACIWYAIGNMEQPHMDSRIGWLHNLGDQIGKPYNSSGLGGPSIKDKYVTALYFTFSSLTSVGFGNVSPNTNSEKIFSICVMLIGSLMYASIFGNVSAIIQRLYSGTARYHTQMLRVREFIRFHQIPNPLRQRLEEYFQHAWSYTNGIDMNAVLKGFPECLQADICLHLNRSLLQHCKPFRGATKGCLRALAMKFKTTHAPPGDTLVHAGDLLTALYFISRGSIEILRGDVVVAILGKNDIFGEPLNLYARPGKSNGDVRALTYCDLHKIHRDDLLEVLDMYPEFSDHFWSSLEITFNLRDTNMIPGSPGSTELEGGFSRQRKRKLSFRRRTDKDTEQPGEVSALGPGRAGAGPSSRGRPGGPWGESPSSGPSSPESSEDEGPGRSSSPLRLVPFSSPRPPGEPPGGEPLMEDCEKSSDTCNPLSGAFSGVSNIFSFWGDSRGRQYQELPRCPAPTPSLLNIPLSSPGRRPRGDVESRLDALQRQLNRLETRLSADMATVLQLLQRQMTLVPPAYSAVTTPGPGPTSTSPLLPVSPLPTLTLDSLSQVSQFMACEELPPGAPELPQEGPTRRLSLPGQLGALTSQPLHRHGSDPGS
Sequence of hERG (KCNH2) potassium channel (Q12809 whole entry): as above

Structure (SMILES) | inhibition at 2 min, 40 µM [1] | IC50 [2] | MIC (Escherichia coli [3]) | MIC (Escherichia coli [4]) | MIC (Escherichia coli [5]) | MIC (Klebsiella pneumoniae [6]) | MIC (Klebsiella pneumoniae [7]) | MIC (Klebsiella pneumoniae [8]) | MIC (Acinetobacter baumannii [9]) | MIC (Acinetobacter baumannii [10]) | MIC (Pseudomonas aeruginosa [11]) | MIC (Pseudomonas aeruginosa [12]) | half-life at 0.1 µM [13] | half-life at 0.1 µM [14] | CLH [15] | CLH [16] | Fh at 1 h, 0.1 µM [17] | Fh at 1 h, 0.1 µM [18] | MIC (Staphylococcus aureus) | MIC [24] | further results
[2H]C([2H])([2H])Nc1cc(F)cc2c1[nH]c1nc(Oc3cnc(C)nc3)nc(N3CC(=C(C)C(C)N)C3)c12 (centres undefined) | 14.2% | > 40 µM | 0.25 µg/mL (≈ 0.554 µM) | 0.25 µg/mL (≈ 0.554 µM) | 0.125 µg/mL (≈ 0.277 µM) | 1 µg/mL (≈ 2.21 µM) | 4 µg/mL (≈ 8.86 µM) | 2 µg/mL (≈ 4.43 µM) | 0.25 µg/mL (≈ 0.554 µM) | 0.25 µg/mL (≈ 0.554 µM) | 4 µg/mL (≈ 8.86 µM) | 2 µg/mL (≈ 4.43 µM) | 0.337 h | 3.47 h | 104 mL/min/g | 10.1 mL/min/g | 30% | 66% |  |  | AUC(0-inf) [19]: 696 ng·h/mL; half-life [20]: 7.2 h; MRT [21]: 5.9 h; clearance [22]: 121 mL/min/kg; Vd [23]: 43.2 L/kg
CNc1cc(F)cc2c1[nH]c1nc(Oc3cnc(C)nc3)nc(N3CC(=CC(C)N)C3)c12 (centres undefined) | 32.3% | > 40 µM | 1 µg/mL (≈ 2.3 µM) | 1 µg/mL (≈ 2.3 µM) | 0.5 µg/mL (≈ 1.15 µM) | 4 µg/mL (≈ 9.21 µM) | 8 µg/mL (≈ 18.4 µM) | 4 µg/mL (≈ 9.21 µM) | 0.5 µg/mL (≈ 1.15 µM) | 0.5 µg/mL (≈ 1.15 µM) | 8 µg/mL (≈ 18.4 µM) | 4 µg/mL (≈ 9.21 µM) | 0.2 h | 1.78 h | 180.9 mL/min/g | 19.6 mL/min/g | 19.7% | 50% | < 0.008 µg/mL | < 0.008 µg/mL | MIC (Escherichia coli [25]): 0.125 µg/mL (≈ 0.288 µM); MIC (Escherichia coli [26]): 0.06 µg/mL (≈ 0.138 µM); MIC (Pseudomonas aeruginosa [27]): 0.5 µg/mL (≈ 1.15 µM); AUC(0-inf) [28]: 836 ng·h/mL; half-life [29]: 9 h; MRT [30]: 6.8 h; clearance [31]: 81.5 mL/min/kg; Vd [32]: 33.4 L/kg
CCC(CN)=C1CN(c2nc(Oc3cnc(C(C)O)nc3)nc3[nH]c4c(NC)cc(F)cc4c23)C1 (centres undefined) | 36% | > 40 µM | 0.5 µg/mL (≈ 1.04 µM) | 1 µg/mL (≈ 2.09 µM) | 0.5 µg/mL (≈ 1.04 µM) | 4 µg/mL (≈ 8.36 µM) | 8 µg/mL (≈ 16.7 µM) | 2 µg/mL (≈ 4.18 µM) | 0.5 µg/mL (≈ 1.04 µM) | 0.5 µg/mL (≈ 1.04 µM) | > 8 µg/mL | 4 µg/mL (≈ 8.36 µM) | 0.253 h | 0.912 h | 138.4 mL/min/g | 38.4 mL/min/g | 24.3% | 33.8% | < 0.008 µg/mL | < 0.008 µg/mL | MIC (Escherichia coli [25]): 0.5 µg/mL (≈ 1.04 µM); MIC (Escherichia coli [26]): 0.25 µg/mL (≈ 0.522 µM); MIC (Pseudomonas aeruginosa [27]): 16 µg/mL (≈ 33.4 µM); AUC(0-inf) [28]: 983 ng·h/mL; half-life [29]: 2.7 h; MRT [30]: 2.1 h; clearance [31]: 71.5 mL/min/kg; Vd [32]: 9.3 L/kg
